Test results published in ChEMBL document CHEMBL1833907, “Triterpenoid constituents from the roots of Paeonia rockii ssp. rockii” (J Nat Prod, 2011).
Calls of active or inactive are those of the source. The calls are words filed in the database; no cut-off is given here.

Assays:
Assay type in all cases: functional, cell-based
M14 [1] = experiment: Cytotoxicity against human M14 cells after 48 hrs by MTT assay; conditions: M14, 48 h
Summary of the method: (§1)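 M-14 melanoma cells grown in DMEM with 2 mM L-glutamine, 10% heat-inactivated FBS and 1% penicillin/streptomycin, used for at most 10 passages. Cells were seeded at 3 × 10^3 per well, given serial dilutions (1–50 μM) and incubated 48 h at 37 °C in humidified 5% CO2. Viability was read by MTT at 620 nm.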

M14 [2] = experiment: Cytotoxicity against human M14 cells at 1 to 50 uM after 48 hrs by MTT assay; summary of the method: as §1
M14 [3] = experiment: Induction of apoptosis in human M14 cells assessed as activation of caspase-3 at 50 uM after 24 hrs by Western blot analysis presence of polycaspase inhibitor z-VAD-fmk
M14 [4] = experiment: Induction of apoptosis in human M14 cells assessed as activation of caspase-3 at 50 uM after 8 to 24 hrs by Western blot analysis
M14 [5] = experiment: Induction of apoptosis in human M14 cells assessed as increase in hypodiploid cells after 24 hrs using propidium iodide staining by flow cytometry
Summary of the method: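 M-14 melanoma cells (DMEM, 2 mM L-glutamine, 10% heat-inactivated FBS, 1% penicillin/streptomycin, 37 °C, humidified 5% CO2, ≤10 passages) incubated 24 h with serial dilutions of compounds (1–50 μM). Nuclei stained with propidium iodide and analysed by flow cytometry. Apoptosis is taken as the percentage of hypodiploid nuclei versus untreated control. Three experiments, each in triplicate, means ± SEM.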

M14 [6] = experiment: Induction of apoptosis in human M14 cells assessed as increase in hypodiploid cells up to 25 uM after 24 hrs using propidium iodide staining by flow cytometry
Summary of the method: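 M-14 cells were treated with 1–50 μM for 24 h, then collected and stained with propidium iodide. The percentage of hypodiploid (apoptotic) nuclei was measured by flow cytometry against untreated controls. Values are means ± SEM of three experiments run in triplicate.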

Row | Compound | IC50 (M14 [1]) [µM] | Activity (M14 [2]) | also measured
1 | C=C(C)[C@@H]1CC[C@]2(C(=O)O)CC[C@]3(C)[C@H](CC[C@@H]4[C@@]5(C)CC[C@H](O)[C@@](C)(CO)[C@@H]5CC[C@]43C)[C@@H]12 | 50 | – | –
2 | C=C1CC[C@@]23CC[C@]4(C)[C@@](OC2=O)([C@@H]3C1)[C@H]1O[C@H]1[C@@H]1[C@@]2(C)CC[C@H](O)[C@@](O)(CO)[C@@H]2CC[C@]14C | – | inactive | –
3 | C=C1CC[C@]2(C(=O)O)CC[C@]3(C)C(=CC[C@@H]4[C@@]5(C)CC[C@H](O)C(C)(C)[C@@H]5CC[C@]43C)[C@@H]2C1 | – | inactive | –
4 | C=C1CC[C@]2(C(=O)O)CC[C@]3(C)C(=CC[C@@H]4[C@@]5(C)CC[C@H](O)[C@](C)(O)[C@@H]5CC[C@]43C)[C@@H]2C1 | – | inactive | –
5 | CC1(C)[C@@H](O)CC[C@]2(C)[C@H]3C=CC4=C(O)C(=O)C(=O)[C@@]4(C)[C@]3(C)CC[C@@H]12 | – | inactive | –
6 | COc1ccc(C(C)=O)c(O)c1 | – | inactive | –
7 | C[C@@]12CC(=O)[C@H]3C[C@]1(O)O[C@H](O2)[C@@H]3COC(=O)c1ccccc1 | – | inactive | –
8 | C[C@@]12C[C@@]3(O)O[C@@H](O1)[C@]1(COC(=O)c4ccccc4)[C@@H]3C[C@]12O[C@@H]1O[C@H](COC(=O)c2ccccc2)[C@@H](O)[C@H](O)[C@H]1O | – | inactive | –
9 | O=C(O)c1ccccc1 | – | inactive | –
10 | C=C(C)[C@@H]1CC[C@]2(C(=O)O)CC[C@]3(C)[C@H](CC[C@@H]4[C@@]5(C)CC[C@H](O)C(C)(C)[C@@H]5CC[C@]43C)[C@@H]12 [BETULINIC ACID] | 50 | – | Activity (M14 [3]): inactive; Activity (M14 [4]): Active; Activity (M14 [5]): Dose-dependent effect
11 | CC1(C)CC[C@]2(C(=O)O)CC[C@]3(C)C(=CC[C@@H]4[C@@]5(C)CC[C@H](O)[C@@](C)(CO)[C@@H]5CC[C@]43C)[C@@H]2C1 [HEDERAGENIN] | 58 | – | Activity (M14 [3]): inactive; Activity (M14 [4]): Active; Activity (M14 [6]): Active
12 | COc1cc2c(cc1O)[C@H](CO)[C@H](c1ccc(CCCO)c(OC)c1)O2 [LAWSONICIN] | 100 | – | –
13 | CC1(C)CC[C@]2(C(=O)O)CC[C@]3(C)C(=CC[C@@H]4[C@@]5(C)CC[C@H](O)C(C)(C)[C@@H]5CC[C@]43C)[C@@H]2C1 [OLEANOLIC_ACID] | 82 | – | Activity (M14 [3]): inactive; Activity (M14 [4]): Active; Activity (M14 [6]): Active
